This is a sample that favours compounds with a hit; in the whole collection about 3% have one here.
HTR1E antagonist – 5-HT1E receptor antagonists, primary screen, cell-based, HTS; 5-hydroxytryptamine receptor 1E (Homo sapiens), P28566; CHO 5-HT1E Ga15 NFAT-bla reporter, FRET, antagonist; inhibition, % at 6 µM; actives 0.99% (n = 65,000); AID 571, 2007;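 active = inhibition above a set limit, the mean inhibition across every tested compound plus 3 SD, cut at about 29% in these data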;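 also: signal is the 460 over 535 nm emission ratio of beta-lactamase substrate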
S1P1 ag-PAM – S1P1 agonists and agonism potentiators, primary screen, cell-based, primary and confirmation screens, CRE-bla reporter; activation, % at 9.5 µM; AID 449, 2006; actives 0.57% (n = 56,000); Sphingosine 1-phosphate receptor 1 (Homo sapiens), P21453; S1P1 CRE-bla cells, forskolin, beta-lactamase FRET, potentiator mode; S1P1 agonist co-added at EC20, 2 nM; 100% = saturating reference agonist, 0% = basal;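 active = activation above a cutoff set at the mean activation of all tested compounds plus 3 SD, cut at about 54% in these data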;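 also: forskolin at 4 µM as EC80 and the EC20 agonist is SEW2871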
HTR1E agonist – 5-HT1E receptor agonists, primary screen, cell-based, HTS; 5-hydroxytryptamine receptor 1E (Homo sapiens), P28566; CHO 5-HT1E Ga15 NFAT-bla reporter, FRET; 0% DMSO wells, 100% control agonist wells; activation, % at 6 µM; actives 0.69% (n = 65,000); AID 574, 2007;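 active = activation above a set limit, the screen-wide mean activation plus 3 SD, cut at about 8.5% in these data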
5HT1a antag – human 5-HT1a receptor antagonists, primary screen, cell-based, CHO, Ga15 NFAT-bla reporter. 5-hydroxytryptamine receptor 1A (Homo sapiens), P08908. CHO 5-HT1a Ga15 NFAT-bla reporter, antagonist mode. inhibition, % at 10 µM. actives 0.68% (n = 62,000). AID 612, 2007;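 active = inhibition above the mean of all tested compounds plus 3 SD, cut at about 43% in these data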;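 also: receptor stimulated by 5-CT agonist at 100 nM near EC80; beta-lactamase reporter measured by ratiometric fluorescence of a cleavable substrate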
Target sequence (P08908 whole entry, looked up): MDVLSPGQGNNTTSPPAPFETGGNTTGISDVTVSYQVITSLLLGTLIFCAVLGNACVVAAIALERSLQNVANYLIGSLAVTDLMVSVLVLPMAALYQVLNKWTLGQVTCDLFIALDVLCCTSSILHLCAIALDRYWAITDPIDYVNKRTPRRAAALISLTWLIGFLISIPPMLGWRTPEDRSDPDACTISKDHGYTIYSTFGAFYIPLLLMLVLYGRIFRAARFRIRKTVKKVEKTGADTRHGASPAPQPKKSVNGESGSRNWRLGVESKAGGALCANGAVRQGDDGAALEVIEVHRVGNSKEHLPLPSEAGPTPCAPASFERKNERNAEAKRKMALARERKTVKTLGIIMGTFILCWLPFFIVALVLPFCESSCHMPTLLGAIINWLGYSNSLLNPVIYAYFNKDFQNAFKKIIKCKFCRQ
HTR1A agonist – human 5-HT1a receptor agonists, primary screen, cell-based, CHO, Ga15 NFAT-bla reporter | 5-hydroxytryptamine receptor 1A (Homo sapiens), P08908 | CHO 5-HT1a Ga15 NFAT-bla reporter, FRET ratio; 0% basal, 100% maximal reference agonist | activation, % at 10 µM | actives 0.56% (n = 65,000);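 active = activation above the screen-wide mean activation plus 3 SD, cut at about 19% in these data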
S1P3 agonist – human S1P3 receptor agonists, primary screen, cell-based, primary and confirmation, NFAT-BLA reporter; Sphingosine 1-phosphate receptor 3 (Homo sapiens), Q99500; S1P3 NFAT-BLA reporter cells, agonism, FRET ratio; relative to 1 µM S1P, basal subtracted; activation, % at 4.5 µM; actives 0.1% (n = 60,000);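 active = activation above the screen-wide mean plus 3 SD, cut at about 4.5% in these data, passing the limit was not always enough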
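Benchmarks: high control 1 µM S1P / System: stable CHO line with human S1P3, Gα16, NFAT-BLA reporter / Dosing: single compound concentration, 4.5 µM final / Timing: 4 h compound at 37 °C, 2 h substrate at RT / Measured by: FRET β-lactamase substrate fluorescence, excitation 405 nm, 460/535 nm emission ratio, background-subtracted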
Large screens that a line does not name were inactive.

Cc1c(C(=O)N2CCOCC2)[nH]c2c1C(=O)CC(c1ccccc1Cl)C2 (stereo not given)	HTR1E agonist 40
N#Cc1c(N)nc2c(c1-c1ccccc1)CCCC2	none
CCCSc1nnc(NC(=O)Nc2ccc(F)cc2)s1	HTR1E antagonist 32 (no result: 5HT1a antag)
Cc1oc2cc(O)cc(O)c2c(=O)c1-c1ccc2c(c1)OCCCO2	S1P1 ag-PAM 93
Cc1ccc(-c2nc3nc4ccccc4nc3n2Cc2ccco2)cc1	5HT1a antag 50
O=C(c1ccco1)N1CCN(C(=O)C2CCCN(S(=O)(=O)Cc3ccccc3)C2)CC1 (stereo not given)	HTR1A agonist 70 (no result: S1P1 ag-PAM, S1P3 agonist)
CCC(C(=O)NC1CCCC1)N(Cc1ccco1)C(=O)Cn1nnc(-c2ccc(C)cc2)n1 (stereo not given)	HTR1E agonist 9.0
CCN1C(=O)c2ccccc2S(=O)c2ccc(C(=O)N3CCCC3)cc21 (stereo not given)	none
COC(=O)C1=C(Cn2cnc3ccccc32)NC(=O)NC1c1cc(C)ccc1C (stereo not given)	HTR1A agonist 22 (no result: S1P1 ag-PAM)
CCOC(=O)CN(C(=O)CSc1nnc(-c2cccc(OC)c2)o1)c1ccc(F)cc1	S1P1 ag-PAM 82
CCn1c(C(=O)N2CCC(C(=O)NCc3ccc4c(c3)OCO4)CC2)cc2sccc21	HTR1A agonist 20
CS(=O)(=O)N(CC(=O)N1CCCC1)c1ccc(OCc2ccccc2)cc1	none (no result: S1P1 ag-PAM)
COc1ccc(-c2noc(CSc3nnc(CCc4ccccc4)n3-c3ccccc3)n2)cc1OC	5HT1a antag 43
CCOC(=O)C1CCN(C(=O)Cc2c(C(=O)O)n(C)c3ccccc23)CC1	HTR1E agonist 117
CCN(CC)c1ccc(NC(=O)c2cccc(OC)c2)c(C)c1	none
COc1ccccc1NC(=O)CCC(=O)Nc1nnc(C(F)(F)F)s1	none
CCOC(=O)C1=C(Cn2cnc3ccccc32)NC(=O)NC1c1cc(C)ccc1C (stereo not given)	none
O=C(c1cnc2sccn2c1=O)N(Cc1ccccc1)c1ccccn1	HTR1A agonist 27
Cc1sc2ncnc(SC(C)C#N)c2c1C (stereo not given)	HTR1E antagonist 31
Cc1cccc(C)c1NC(=O)C1(N2CCN(C(=O)c3ccco3)CC2)CCCCC1	none
COc1ccc(C2=CC(c3ccc(OC)c(OC)c3)n3nnnc3N2)c(OC)c1 (stereo not given)	HTR1E antagonist 29
O=C(O)CCC(=O)Nc1nnc(C(F)(F)F)s1	none
Cc1[nH]c2ccc(Br)cc2c(=O)c1CN1CCCCC1	HTR1A agonist 104
CCOC(=O)Nc1ccc2c(c1)ncn2C1CCCCC1	HTR1E agonist 39
COc1cc(CN2CCN(c3ccccc3F)CC2)cc(OC)c1O	HTR1E agonist 14 (no result: S1P1 ag-PAM)
CCCc1cc(C(N)=O)c(NC(=O)c2cc(C)on2)s1	none
O=C(Nc1ccccc1)N1CCN(c2nc3ccccc3s2)CC1	HTR1E agonist 12
Cc1nn(C(C)C(=O)N2CCN(c3ccccn3)CC2)c(=O)c2cc3occc3n12 (stereo not given)	none
O=C1CN(Cc2ccccc2)C(=NCc2ccco2)S1	none
COCc1c(C(=O)OCC(=O)c2c(N)n(CC(C)C)c(=O)n(C)c2=O)oc2ccccc12	none
COc1cccc(-c2nnc3n2N=C(c2cc(OC)ccc2OC)CS3)c1	HTR1E antagonist 44 (no result: S1P1 ag-PAM, S1P3 agonist)
CC(C)(C)C1=Nn2c(nnc2C2CCCCC2)SC1	none (no result: 5HT1a antag)
Cc1ccc(Oc2ccc(S(=O)(=O)N3CCOCC3)cc2C(N)=O)c(-n2nc3ccccc3n2)c1	HTR1E antagonist 39
N/C(=N\c1nc2c(c(=O)[nH]1)CCCC2)Nc1ccccc1	S1P1 ag-PAM 65
COC(=O)c1cn(C(=O)c2ccco2)c2ccccc12	none
Cc1ccc(-c2noc(CCC(=O)NCCN3CCc4ccccc4C3)n2)cc1	none
O=C(Nc1ccc2c(c1)OCCO2)C1CCCN1S(=O)(=O)c1cccc2cccnc12 (stereo not given)	HTR1A agonist 75
COc1cc(NS(=O)(=O)c2ccc(C)cc2)c2ncccc2c1	HTR1E antagonist 67, 5HT1a antag 67 (no result: S1P1 ag-PAM)
Cc1ccc(C)c(NC(=O)c2ccc3c(c2)N(Cc2ccc(F)cc2)C(=O)CS3=O)c1 (stereo not given)	HTR1A agonist 47
COC(=O)c1ccc(-n2nnnc2SCC(=O)Nc2cc(OC)ccc2OC)cc1	none
CN(C)CCOC(=O)CCc1ccccc1	none
CCCS(=O)(=O)c1nnnn1-c1cccc(OC)c1	HTR1E antagonist 106, S1P1 ag-PAM 116, 5HT1a antag 109
CCOC(=O)c1c(CN2CCN(C)CC2)oc2ccc(OC)cc12	none
O=C(Nc1ccccn1)C(NS(=O)(=O)c1cccc2nsnc12)c1ccccc1 (stereo not given)	none
Cc1ccc(N(C(=O)C2CCCC2)C2C=CS(=O)(=O)C2)cc1C (stereo not given)	none
CCOC(=O)CSc1nc2c(sc(=S)n2Cc2ccco2)c(=O)n1-c1ccccc1	5HT1a antag 55 (no result: S1P1 ag-PAM, S1P3 agonist)
Cc1ccc2cccc(S(=O)(=O)Nc3ccc4c(c3)OCO4)c2n1	none
CCCCn1nnnc1SCC(=O)Nc1cccc(C)n1	none
COc1ccc(/C(O)=C2/C(=O)C(=O)N(CCCN(C)C)C2c2ccco2)cc1Cl (stereo not given)	none (no result: 5HT1a antag)
CCNc1nc(NC(C)C)nc(N(C#N)Cc2ccccc2)n1	none
COc1ccc2c(c1)sc1nc(-c3ccccc3)cn12	HTR1E antagonist 75, 5HT1a antag 65
COc1cc(-c2nnc3n2N=C(c2ccccc2)CS3)cc(OC)c1OC	HTR1E antagonist 51
COc1ccc(NS(=O)(=O)c2cc(C)ccc2NC(=O)c2cc(C)oc2C)cc1	HTR1E antagonist 61, 5HT1a antag 63
O=c1nc(-c2ccccc2)c2ccccc2[nH]1	none
Cc1ccc(-c2nnn(CC(=O)N(c3ccc(F)cc3)C(C(=O)NC3CCCC3)c3ccco3)n2)o1 (stereo not given)	none
CCOc1cccc(-c2nnc3n2N=C(c2cc(OC)ccc2OC)CS3)c1	HTR1E antagonist 61 (no result: S1P1 ag-PAM, S1P3 agonist)
O=C(NCC(=O)N(Cc1cccs1)C(C(=O)NC1CCCC1)c1ccncc1)c1ccco1 (stereo not given)	none
O=C(O)c1cc(S(=O)(=O)Nc2ccc3c(c2)OCCO3)c(Cl)cc1Cl	none
CCn1c(SCC(=O)NC2CCCCC2)nc2c(c1=O)SC(C)C2 (stereo not given)	none

Bioassay records as filed in PubChem BioAssay.
